Series [1] concerns MCF7. Put plainly: Cytotoxicity against human MCF7 cells assessed as reduction in cell viability incubated for 72 hrs by MTT assay. The format is functional, cell-based. Particulars: MCF7, 72 h. A digest of the protocol:
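About 5 × 10³ cells/well, seeded overnight at 37 °C, 5% CO₂, in DMEM or RPMI-1640 with 10% FBS and antibiotics. DMSO-dissolved compounds diluted in medium, exposure 72 h.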

Series [2] deals with HT-29. Put plainly: Cytotoxicity against human HT-29 cells assessed as reduction in cell viability incubated for 72 hrs by MTT assay. The format is functional, cell-based. Particulars: HT-29, 72 h. A general note: Formazan colour is commonly taken as a measure of viable cells.
The target of series [3] is T1, Aldehyde dehydrogenase 1A1 (Homo sapiens) (UniProt P00352).
T1 sequence (whole entry): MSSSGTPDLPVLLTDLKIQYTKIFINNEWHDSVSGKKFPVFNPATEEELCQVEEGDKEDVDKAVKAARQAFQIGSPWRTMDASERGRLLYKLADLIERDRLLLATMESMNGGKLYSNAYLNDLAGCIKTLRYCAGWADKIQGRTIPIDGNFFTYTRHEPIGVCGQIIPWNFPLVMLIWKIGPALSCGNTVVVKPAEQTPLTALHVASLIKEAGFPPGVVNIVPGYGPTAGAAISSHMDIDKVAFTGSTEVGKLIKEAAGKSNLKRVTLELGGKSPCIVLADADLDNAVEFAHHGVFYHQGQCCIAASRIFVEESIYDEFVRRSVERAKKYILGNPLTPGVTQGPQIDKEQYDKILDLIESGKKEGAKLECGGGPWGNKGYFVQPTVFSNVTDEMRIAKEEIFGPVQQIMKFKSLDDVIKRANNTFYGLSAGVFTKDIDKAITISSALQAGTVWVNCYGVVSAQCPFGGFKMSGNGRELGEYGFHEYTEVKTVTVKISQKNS
The series can be described thus: Inhibition of ALDH1A1 in human HCT116 cells assessed as reduction in mRNA transcriptional level at 20 uM after 24 hrs by RT-qPCR analysis. The format is cell-based. Particulars: HCT-116. A digest of the protocol:
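HCT-116 cells treated 24 h; total RNA by TRIZOL, one-step RT-qPCR: 55 °C 10 min, 95 °C 1 min, then 39 cycles of 95 °C 10 s and 60 °C 30 s, with melting-curve and no-template controls. β-Actin as internal standard; relative expression by 2^−ΔΔCt, mean ± SD (n = 3).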
(Quantitative PCR measures a nucleic acid by following its amplification.)

For series [4], the system named is HCT-116. The series can be described thus: Inhibition of cell stemness in human HCT116 cells assessed as reduction in number of tumor spheres at 5 uM after 10 days by microscopic analysis. The settings on record: time 10.0 day. It counts as functional, cell-based. The procedure, abridged:
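Sorted ALDH⁺ HCT-116 cells, 800/well, in serum-free DMEM with B27 (1:50), EGF 20 ng/mL, β-FGF 10 ng/mL; co-incubated with compound (5 μM) or DMSO vehicle for 10 days; sphere number, diameter and morphology scored from microscopy images; mean ± SD, n = 3.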

Series [5] deals with Glycogen synthase kinase-3 beta (Homo sapiens) (UniProt P49841). The series can be described thus: Inhibition of GSK3beta phosphorylation at serine 9 in human HCT-116 cells after 24 hrs by Western blot analysis. Particulars: dose 5-20 µM. The format is cell-based. The procedure, abridged: (§1)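 HCT-116 cells at 2 × 10⁵ cells/mL in DMEM/10% FBS, grown 12 h at 37 °C, then treated 24 h (vehicle DMSO). Lysates quantified by BCA, run on 10% SDS-PAGE, PVDF transfer, blocked in 5% milk/TBST, primary antibodies 4 °C overnight, HRP secondary 2 h, chemiluminescent detection; normalized to β-actin, n = 3.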
(In general: In western blotting, separated proteins are transferred to a membrane and probed.)

Series [6] deals with HCT-116. Put plainly: Effect on Wnt/beta-Catenin signaling in human HCT116 cells assessed as upregulation of DKK1 protein level after 24 hrs by Western blotting analysis. The format is functional, cell-based. Particulars: dose 5-20 µM. A digest of the protocol: as §1
In series [7] the test system is HCT-116. Put plainly: Inhibition of cell invasion in human HCT-116 cells at 5 uM after 24 hrs by crystal violet staining based inverted microscopic analysis. It counts as functional. The procedure, abridged: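 Transwell chambers ([…]); 1 × 10⁵ HCT-116 cells in serum-free medium in upper compartment, DMEM + 10% FBS as chemoattractant below; treated 24 h (vehicle DMSO); non-invading cells swabbed off, lower-surface cells crystal violet stained 30 min, counted by inverted microscope; mean ± SD, n = 3.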

Series [8] concerns HCT-116. The series can be described thus: Induction of apoptosis in human HCT116 cells assessed as late apoptotic cells at 10 uM after 24 hrs by annexin V-FITC/propidium iodide staining based flow cytometry (reference value: 5.1%). The format is functional.
Series [9] has as its system HCT-116. The series can be described thus: Induction of cell cycle arrest in human HCT116 cells assessed as accumulation at G0/G1 phase at 20 uM after 24 hrs by propidium iodide-staining based flow cytometry (reference value: 48.89%). It counts as functional.
Series [10] relates to HCT-116. The series can be described thus: Induction of apoptosis in human HCT116 cells assessed as increase in Bax protein expression at 20 uM incubated for 24 hrs by Western blot analysis. It counts as functional, cell-based. The procedure, abridged: as §1
Series [11] relates to HCT-116. Put plainly: Induction of apoptosis in human HCT116 cells assessed as down regulation of pro-caspase 3 level at 20 uM incubated for 24 hrs by Western blot analysis. It counts as functional, cell-based. The procedure, abridged:
as §1

Series [12] deals with HCT-116. The series can be described thus: Induction of apoptosis in human HCT116 cells assessed as upregulation of cleaved PARP level at 20 uM incubated for 24 hrs by Western blot analysis. It counts as functional, cell-based. A digest of the protocol:
as §1

Series [13] in a line: AUC(0 to t) in Sprague-Dawley rat at 25 mg/kg, po measured up to 48 hrs by LC-MS/MS analysis. The format is ADME, organism-based. Also noted: route oral, dose 25 mg/kg, time <=48. The settings on record: in vivo. The procedure, abridged:
(§2)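 Overnight-fasted male SD rats (about 250−270 g), three per group, single oral 25 mg/kg; test compound suspended in 5% CMC-Na, control as sodium salt in phosphate buffer. Blood sampled 0.25–48 h, plasma by centrifugation, stored −40 °C, quantified by LC−MS/MS against plasma standard curve (3–3000 ng/mL) with internal standard; model-fitted PK parameters.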

Series [14] is described as follows: AUC(0 to infinity) in Sprague-Dawley rat at 25 mg/kg, po measured up to 48 hrs by LC-MS/MS analysis. Also noted: route oral, dose 25 mg/kg, time <=48. The format is ADME, organism-based. Particulars: in vivo. A digest of the protocol: as §2
Series [15] can be described thus: MRT(0 to t) in Sprague-Dawley rat at 25 mg/kg, po measured up to 48 hrs by LC-MS/MS analysis. Particulars: in vivo. The format is ADME, organism-based. A digest of the protocol:
(§3)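 Overnight-fasted male SD rats (250−270 g, n = 3/group), single oral 25 mg/kg in 5% CMC-Na (reference sodium salt in phosphate buffer); plasma at 0.25–48 h (12 timepoints), stored −40 °C; LC−MS/MS with internal-standard calibration 3–3000 ng/mL; parameters fitted by model.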

Series [16] is described as follows: MRT(0 to infinity) in Sprague-Dawley rat at 25 mg/kg, po measured up to 48 hrs by LC-MS/MS analysis. The format is ADME, organism-based. The settings on record: in vivo. The procedure, abridged: as §3
Series [17] in a line: Toxicity in BALB/c mouse xenografted with human HCT116 cells assessed as effect on liver tissue at 60 to 90 mg/kg, po administered twice daily for 4 weeks and measured every 3 days by HE staining based assay. The format is organism-based, HCT-116. Particulars: in vivo, 672 h, dose 60-90 mg/kg. The procedure, abridged: (§4)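 Male 5-week BALB/c nude mice (16−18 g), 0.2 mL of 5 × 10⁷ cells/mL HCT-116 injected into right armpit; at ~100 mm³ randomized, 5/group; intragastric 60 or 90 mg/kg twice daily for 4 weeks; tumor volume and body weight every 3 days; after sacrifice heart, liver, spleen, lung, kidney HE-stained.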

Series [18] is described as follows: Toxicity in BALB/c mouse xenografted with human HCT116 cells assessed as effect on lung tissue at 60 to 90 mg/kg, po administered twice daily for 4 weeks and measured every 3 days by HE staining based assay. The format is organism-based, HCT-116. Particulars: in vivo, 672 h, dose 60-90 mg/kg. The procedure, abridged:
as §4

The structures appear in SMILES notation. Activity calls are given as the source filed them. The rule behind the calls is not given here.

Sequence of Glycogen synthase kinase-3 beta (Homo sapiens) (P49841 whole entry, looked up): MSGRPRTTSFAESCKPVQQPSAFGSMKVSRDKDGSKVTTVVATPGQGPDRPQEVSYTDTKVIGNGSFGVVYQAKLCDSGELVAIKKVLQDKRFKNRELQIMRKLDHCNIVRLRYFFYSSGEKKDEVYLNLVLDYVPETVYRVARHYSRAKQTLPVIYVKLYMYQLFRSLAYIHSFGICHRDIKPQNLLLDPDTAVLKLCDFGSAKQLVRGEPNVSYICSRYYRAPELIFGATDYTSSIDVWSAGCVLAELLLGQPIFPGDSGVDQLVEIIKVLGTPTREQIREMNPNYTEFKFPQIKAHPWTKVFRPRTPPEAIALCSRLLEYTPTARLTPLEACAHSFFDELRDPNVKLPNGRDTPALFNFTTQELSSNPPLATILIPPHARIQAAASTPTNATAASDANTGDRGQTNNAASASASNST

For the compound `O=C(NCCO)c1ccc2c(c1)nc(Nc1cccc(Cl)c1)c1ccncc12`, the 50% inhibitory concentration (IC50) – broadly, the concentration at which inhibition is half-maximal – in [1] came to 7.5 µM; in series [2] it was 5.18 µM. For the same compound, the inhibition result in series [3] and in series [4] was “Active” throughout. For the same compound, in series [5], the inhibition entry was “Dose-Dependent Effect”. Also, the Activity result is “Dose-Dependent Effect” in [6]; 23.4% in series [8]; 72.92% in series [9]; “Non-Toxic” in series [17]; “Non-Toxic” in [18]. The outcome in series [7], in [10], in series [11] and in series [12] was Active. Further, the AUC(0-t) (commonly exposure summed from dosing to a finite time, without extrapolation to infinity) at 48 h in series [13] turned out to be 40500 ng·h/mL. Moreover, the AUC(0-inf) – broadly, total exposure, with the tail of the curve extrapolated – in series [14] was determined as 41500 ng·h/mL. Moreover, the MRT last (usually a mean duration of stay, worked out from the concentration-time curve) at 48 h in series [15] turned out to be 6.21 h. In addition, the mean residence time (MRT inf) (usually a mean duration of stay, worked out from the concentration-time curve) in [16] was found to be 6.26 h.

Values taken from ChEMBL document CHEMBL4808178 (J Med Chem, 2021).
